Source: publication PMC3059864 (Clinics, 2011)

Experiments:
[1] = Biodistribution by pretargeting system in Nude mice bearing PC‐3 tumor cells; parameters: species or system Nude mice (Balb/c); settings: mouse, in vivo, iv, 50 ul of the mixture
PC‐3 tumor xenografts = assay: Scintigraphic imaging of tumor‐bearing mice; type: in vivo, Nude mice (Balb/c); settings: tumor‐bearing Nude mice
How it was run: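 PC-3 xenograft-bearing nude mice were pretargeted with the SA:B-MORF:biotinylated BBN analogue mixture (1:1:2) for 7 or 15 h, then given 99mTc-MAG3-cMORF intravenously. Anaesthetised mice, lying horizontally, were imaged on a gamma camera with a low-energy high-resolution collimator. Acquisition used a 20% energy window at 140 keV for 180 s. Tumour region-of-interest uptake was expressed as a percentage.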

In the case of `CSCC[C@H](NC(=O)[C@H](CC(C)C)NC(=O)[C@H](Cc1c[nH]cn1)NC(=O)CNC(=O)[C@@H](NC(=O)[C@H](C)NC(=O)[C@H](Cc1c[nH]c2ccccc12)NC(=O)[C@H](CCC(N)=O)NC(=O)CCOCCOCCOCCOCCOCCOCCOCCOCCOCCOCCOCCOCCNC(=O)CCCC[C@@H]1SC[C@@H]2NC(=O)N[C@@H]21)C(C)C)C(N)=O` [B‐PEG‐BBN, Biotin‐dPEG‐Gln‐Trp‐Ala‐Val‐Gly‐His‐Leu‐Met‐NH2], the tissue to tissue ratio [1] is reported as 2.45, the “ROI (region of interest) in scintigraphic images” value (PC‐3 tumor xenografts; 7 h) is reported as 1.47% and the “ROI (region of interest) in scintigraphic images” value (PC‐3 tumor xenografts; 15 h) is reported as 1.22%.
